DNA FID counter-1: fluorescent intercalator displacement, NS3 helicase counter-screen; DNA fluorescent intercalator displacement, fluorescence; inhibition, % at 7.9 µM; 290,000 compounds, 0.17% hits;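 also: higher means more ethidium bromide displaced from hairpin DNA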
HIF act: HIF pathway transcriptional activation. 300,000 compounds, 0.32% hits. U2OS HRE-luciferase reporter, luminescence; normalized: DMSO 0%, desferrioxamine 100%. activation, % at 7.5 µM (by protocol);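 active = mean activation of at least 10% of the iron chelator positive control signal, with at least half of replicates also reaching 10%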
PP5 primary: blocks human protein phosphatase 5 activity | P53041 | purified PP5c, OMFP substrate fluorescence | inhibition, % at 6.7 µM | 320,000 compounds, 0.18% hits | AID 1987;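 active = inhibition above the campaign's mean inhibition across all tested compounds plus 3 SD, cut at about 9.5% in these data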
Target sequence (P53041 whole entry, looked up): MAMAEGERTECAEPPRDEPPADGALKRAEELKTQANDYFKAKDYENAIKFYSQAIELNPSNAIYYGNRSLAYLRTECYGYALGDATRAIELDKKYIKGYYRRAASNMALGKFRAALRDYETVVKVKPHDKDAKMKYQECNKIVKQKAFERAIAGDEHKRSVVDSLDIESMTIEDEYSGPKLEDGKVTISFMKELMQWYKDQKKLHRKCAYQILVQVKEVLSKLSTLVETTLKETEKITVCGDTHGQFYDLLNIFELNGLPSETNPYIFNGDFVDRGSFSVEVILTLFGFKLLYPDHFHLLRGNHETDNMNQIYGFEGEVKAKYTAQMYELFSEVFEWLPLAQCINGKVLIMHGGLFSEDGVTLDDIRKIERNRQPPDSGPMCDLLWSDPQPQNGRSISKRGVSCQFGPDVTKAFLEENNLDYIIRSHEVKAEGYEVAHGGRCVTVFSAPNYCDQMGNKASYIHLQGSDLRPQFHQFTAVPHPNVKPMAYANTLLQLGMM
PP1 counter: blocks human PP1-alpha phosphatase, a PP5 counter-screen | inhibition, % at 6.7 µM | AID 2235 | 320,000 compounds, 0.9% hits | purified PP1alpha, OMFP fluorescence;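 active = inhibition above the mean inhibition of all tested compounds plus 3 SD, computed separately for each screening campaign, cut at about 15% in these data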
NS3 helicase inh: blocks Hepatitis C virus NS3 helicase unwinding; NS3 helicase DNA unwinding, Cy5 molecular beacon fluorescence; inhibition, % at 10.9 µM; 290,000 compounds, 0.56% hits; AID 1800;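 active = inhibition above the mean of all tested compounds plus 3 SD, set per campaign, cut at about 35% in these data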
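Material: hepatitis C virus NS3 helicase domain fragment enzyme; measured by: Cy5 fluorescence, 0 and 60 min reads; control set: DMSO and thioflavine S; incubation: 60 min unwinding reaction at 25 °C after ATP addition; read-out basis: % inhibition from 60/0 min fluorescence ratio, DMSO 0%, thioflavine S 100%; repeats: singlicate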
NS3 hel confirm: HCV NS3 helicase inhibition, confirmation assay. NS3 helicase DNA unwinding, Cy5 molecular beacon fluorescence. shares compounds with NS3 helicase inh. inhibition, % at 10.9 µM. 1,600 compounds, 31% hits;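 active = inhibition above the mean of all tested compounds plus 3 SD, cutoff set per campaign, cut at about 36% in these data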
DNA FID counter-2: counter-screen for HCV NS3 helicase inhibitors: DNA intercalator displacement; shares compounds with NS3 helicase inh; DNA fluorescent intercalator displacement, fluorescence; inhibition, % at 7.9 µM; 1,600 compounds, 4% hits;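 also: higher means more displacement of ethidium bromide from the DNA hairpin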
FID counter DR: DNA intercalator displacement in dose response | 120 tested, under 10 active | fluorescent intercalator displacement from DNA, fluorescence | IC50, µM | shares compounds with NS3 helicase inh | AID 2172; call rule not given here
A number is an active result; - = inactive; . = no result given. Most compounds without a hit are left out; they make up all but 1.9% or so of the library. Rule as the data show it, unless noted: active = inhibition above about 37%; inactive = the rest.

SMILES | DNA FID counter-1 | HIF act | PP5 primary | PP1 counter | NS3 helicase inh | NS3 hel confirm | DNA FID counter-2 | others
COC(=O)c1cc(NC(=O)Cc2cc(OC)c(OC)c(OC)c2)cc(C(=O)OC)c1 | - | - | - | - | - | . | .
Oc1ccc(/C=N/Nc2cc(N3CCCC3)nc(N3CCCC3)n2)cc1O | - | - | - | - | 56.2 | - | -
N#C/C(=C\c1cccs1)C(=O)c1ccccc1Cl | - | - | - | - | 40.5 | - | -
CCOc1ccc(C2CC(=O)NC2=O)cc1 (stereo not given) | - | - | - | - | - | . | .
O=C(N/N=C/c1ccco1)c1cc(-c2ccccc2)nc2ccccc12 | - | - | - | - | - | . | .
C=CCn1c(SCC(=O)NCCCC)nc2scc(-c3ccco3)c2c1=O | - | - | - | - | 50 | 82 | - | FID counter DR=-
CCOc1ccc(N2C(=O)C3Sc4[nH]c(=O)sc4C(/C=C/c4ccccc4)C3C2=O)cc1 (stereo not given) | - | - | - | - | 37 | 62 | - | FID counter DR=-
CS(=O)(=O)Nc1ccc(C2=NN(C(=O)c3ccccc3)C(c3cccs3)C2)cc1 (stereo not given) | - | - | - | - | - | . | .
O=c1c2ccccc2nc(SCc2ccc([N+](=O)[O-])cc2)n1-c1ccccc1 | - | - | - | - | - | . | .
Cn1cccc1Cc1nnc(SCC(=O)NCc2ccco2)n1CCc1ccccc1 | - | - | - | - | 36 | - | -
Cc1nc(N[C@@H](Cc2c[nH]c3ccccc23)C(=O)O)c2oc3ccccc3c2n1 | - | . | - | - | 42 | - | -
COc1cccc(/C=N/NC(=S)Nc2cccc(S(=O)(=O)N(C)C)c2)c1 | - | - | - | - | - | . | .
O=C1CCC(=O)N1c1ccc(-c2nc3ccccc3s2)cc1 | - | - | - | - | - | . | .
CCOC(=O)Cn1c(=NC(=O)C2COc3ccccc3O2)sc2cc(S(N)(=O)=O)ccc21 (stereo not given) | - | - | - | - | 56 | - | -
CC1=NOC(=O)/C1=C\c1ccc(-c2ccc(Br)cc2)o1 | - | - | . | . | - | . | .
Cc1cccc(NC(=O)CSc2nnc(-c3ccco3)c(-c3ccco3)n2)c1C | - | - | - | - | 52.0 | 76.6 | -
Cc1ccc(-c2nn(-c3ccccc3)cc2/C=C2\SC(=S)N(CC(=O)O)C2=O)cc1 | - | - | - | - | 47.0 | 60.8 | 45.9
CN1CCN(C(=O)CSc2ccc(C(F)(F)F)cc2[N+](=O)[O-])CC1 | - | - | - | - | - | . | .
CN1C(=O)C(Cl)(Cl)C(=O)c2ccccc21 | - | - | . | . | 53 | - | -
COc1ccccc1/C=C1\SC(=S)N(NS(=O)(=O)c2ccc(C)cc2)C1=O | - | - | - | - | 41 | 71 | -
CC1=NN(C(N)=S)C(=O)C1N=Nc1ccc(C)c(Br)c1 (stereo not given) | - | - | - | - | 40 | - | -
Cc1ccc(CN2CCNC(=O)C2CC(=O)NC2CCCCCC2)cc1 (stereo not given) | - | - | - | - | - | . | .
Cc1cccc(CSc2nnc(CCCCCNC(=O)OC(C)(C)C)o2)c1 | - | - | - | - | - | . | .
Nc1c(O)ccc2c1C(=O)c1ccccc1C2=O | - | - | - | - | 43 | - | -
Cc1nnc(SCC2=C(C(=O)O)N3C(=O)C(NC(=O)Cn4nc(C(F)F)c(Cl)c4C)C3SC2)s1 (stereo not given) | - | - | - | - | 44.9 | 38.0 | -
Cn1cccc1Cc1nnc(SCC(=O)NCC2CCCO2)n1CCc1ccccc1 (stereo not given) | - | - | - | - | - | . | .
Cc1ccc(NC(=O)c2cc(C)nc3ccccc23)cc1 | - | - | - | - | - | . | .
COc1ccc(/C=C2/S/C(=N/S(=O)(=O)Cc3ccccc3)NC2=O)cc1OC | - | - | - | - | 42 | 57 | -
CSCCC(NC(=O)c1ccccc1Cl)C(=O)N1CCN(c2ccccn2)CC1 (stereo not given) | - | - | - | - | - | . | .
CCCCNc1nc(Nc2ccc(C)c(Cl)c2)c2cnn(C)c2n1 | - | - | - | - | - | . | .

Screening results deposited in PubChem by several laboratories.
